Calls of active or inactive are those of the source. No cut-off for these calls is given here.
Legend:
Type in all cases: functional, cell-based
HepG2 [1] = experiment: Induction of autophagy in human HepG2 cells assessed as increase in LC3B2/1 ratio up to 20 uM measured after 24 hrs by Western blot analysis
How it was run: (§1)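 HepG2 cells exposed 24 h to test agent at final 1, 5, 10 or 20 μM. Lysis in RIPA buffer with protease inhibitor cocktail. Proteins resolved on 12% SDS-PAGE, blotted to nitrocellulose, and probed with antibodies to LC3B, P62, ATG5, ATG7, ATG4a and ATG4b. GAPDH served as loading control. Autophagosome formation was read as the LC3B II/I ratio.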

HepG2 [2] = experiment: Induction of autophagy in human HepG2 cells assessed as decrease in ATG4a protein level up to 20 uM measured after 24 hrs by Western blot analysis; how it was run: as §1
HepG2 [3] = experiment: Induction of autophagy in human HepG2 cells assessed as decrease in P62 protein level measured after 24 hrs by Western blot analysis; how it was run: as §1
HepG2 [4] = experiment: Induction of autophagy in human HepG2 cells assessed as increase in ATG4b protein level up to 20 uM measured after 24 hrs by Western blot analysis; how it was run: as §1
HepG2 [5] = experiment: Induction of autophagy in human HepG2 cells assessed as increase in ATG5 protein level up to 20 uM measured after 24 hrs by Western blot analysis; how it was run: as §1
HepG2 [6] = experiment: Induction of autophagy in human HepG2 cells assessed as increase in ATG7 protein level up to 20 uM measured after 24 hrs by Western blot analysis; how it was run: as §1
HCT-116 = experiment: Cytotoxicity against human HCT116 cells by MTT assay
A549 = experiment: Cytotoxicity against human A549 cells by MTT assay
HepG2 [7] = experiment: Cytotoxicity against human HepG2 cells by MTT assay
NCI-H460 = experiment: Cytotoxicity against human H460 cells by MTT assay

Row | Structure (SMILES) | Activity (HepG2 [1]) | Activity (HepG2 [2]) | Activity (HepG2 [3]) | Activity (HepG2 [4]) | Activity (HepG2 [5]) | Activity (HepG2 [6]) | IC50 (HCT-116) | IC50 (A549) | IC50 (HepG2 [7]) | IC50 (NCI-H460)
1 | CC[C@@H](O)C(=O)C1=C2C=C(C)Oc3c4c(c(=O)cc(c32)C1=O)[C@]1(O)[C@H](O4)O[C@H](C)[C@@H](OC)[C@H]1O | Active | Active | Dose-dependent effect | Active | Active | Active |  |  |  | 
2 | CC[C@@H](O)c1nc(C)cc2c1C(=O)c1cc(=O)c3c(c(O)c1-2)O[C@@H]1O[C@H](C)[C@@H](OC)[C@@H](O)[C@]31O | Active | Active | Dose-dependent effect | Active | Active | Active | 770 to 1800 µM | 770 to 1800 µM | 770 to 1800 µM | 770 to 1800 µM
3 | CC[C@H]1OC(=O)C[n+]2c(C)cc3c(c21)C(=O)c1cc(=O)c2c(c(O)c1-3)O[C@@H]1O[C@H](C)[C@@H](OC)[C@@H](O)[C@]21O | Active | Active | Dose-dependent effect | Active | Active | Active |  |  |  | 
4 | CCCC(=O)C1=C2C=C(C)Oc3c4c(c(=O)cc(c32)C1=O)[C@]1(O)[C@H](O4)O[C@H](C)[C@@H](OC)[C@H]1O | Active | Active | Dose-dependent effect | Active | Active | Active |  |  |  | 
5 | CC[C@H]1O[C@@](C)(O)C[n+]2c(C)cc3c(c21)C(=O)c1cc(=O)c2c(c(O)c1-3)O[C@@H]1O[C@H](C)[C@@H](OC)[C@@H](O)[C@]21O | Active | Active | Dose-dependent effect | Active | Active | Active | 190 to 530 µM | 190 to 530 µM | 190 to 530 µM | 190 to 530 µM

Reference: ChEMBL document CHEMBL4316660, “Isarubrolones Containing a Pyridooxazinium Unit from Streptomyces as Autophagy Activators” (J Nat Prod, 2019)
